From ChEMBL document CHEMBL4196085, “Structure-guided design of potent and permeable inhibitors of MERS coronavirus 3CL protease that utilize a piperidine moiety as a novel design element” (Eur J Med Chem, 2018)

Experiments:
[1] = molecular target: Replicase polyprotein 1ab (Feline coronavirus (strain FIPV WSU-79/1146) (FCoV), UniProt Q98VG9); assay: Inhibition of Feline infectious peritonitis virus 3CL protease using Dabcyl-KTSAVLQ/SGFRKME-Edans as substrate incubated for 30 mins followed by substrate addition measured after 1 hr by FRET assay
In short: (§1)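 Purified recombinant 3CLpro of FIPV, MERS-CoV or SARS-CoV was preincubated 30 min at 37 °C with serial compound dilutions or DMSO. Buffer: 20 mM HEPES pH 8, 200 mM NaCl, 0.4 mM EDTA, 60% glycerol, 6 mM DTT. Substrate was then added and fluorescence read 1 h later (ex 360/em 460 nm), minus no-protease background. IC50 came from variable-slope fits, at least two determinations.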

[2] = molecular target: Replicase polyprotein 1ab (Severe acute respiratory syndrome-related coronavirus, UniProt P0C6X7); assay: Inhibition of SARS coronavirus 3CL protease using Dabcyl-KTSAVLQ/SGFRKME-Edans as substrate incubated for 30 mins followed by substrate addition measured after 1 hr by FRET assay; in short: as §1
[3] = molecular target: Replicase polyprotein 1ab (Middle East respiratory syndrome-related coronavirus (isolate UnitedKingdom/H123990006/2012) (Betacoronavirus England 1) (Humancoronavirus EMC), UniProt K9N7C7); assay: Inhibition of Middle East respiratory syndrome-related coronavirus 3CL protease using Dabcyl-KTSAVLQ/SGFRKME-Edans as substrate incubated for 30 mins followed by substrate addition measured after 1 hr by FRET assay; in short: as §1
[4] = Cytotoxicity against mouse CCL-9.1 assessed as reduction in cell viability after 72 hrs by CytoTox 96 nonradioactive cytotoxicity assay; conditions: CCL-9.1 cells
In short: (§2)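 Confluent Vero81, CRFK or CCL9.1 cells were exposed to compound at 1–100 μM for 72 h. Cytotoxicity was read with the CytoTox 96 nonradioactive kit. CC50 was taken as the dose giving 50% cell death, averaged over at least two determinations.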

[5] = tested on: Feline infectious peritonitis virus; assay: Antiviral activity against Feline infectious peritonitis virus infected in […] cells assessed as reduction in viral titer after 48 hrs; type: functional, organism-based; conditions: Alphacoronavirus 1, 48 h
[6] = Cytotoxicity against cat CRFK cells assessed as reduction in cell viability after 72 hrs by CytoTox 96 nonradioactive cytotoxicity assay; type: cell-based, Felis catus; in short: as §2
[7] = tested on: Middle East respiratory syndrome-related coronavirus; assay: Antiviral activity against Middle East respiratory syndrome-related coronavirus infected in African green monkey Vero81 cells assessed as reduction in viral titer after 48 hrs; type: functional, organism-based
[8] = Cytotoxicity against African green monkey Vero81 cells assessed as reduction in cell viability after 72 hrs by CytoTox 96 nonradioactive cytotoxicity assay; type: cell-based; conditions: chlorocebus sabaeus; in short: as §2
[9] = Selectivity index, ratio of CC50 for African green monkey Vero81 cells to IC50 for Middle East respiratory syndrome-related coronavirus; type: toxicity; conditions: read-out: Ratio CC50/IC50

Replicase polyprotein 1ab (Middle East respiratory syndrome-related coronavirus (isolate UnitedKingdom/H123990006/2012) (Betacoronavirus England 1) (Humancoronavirus EMC), UniProt K9N7C7), sequence (K9N7C7 3248-3553 limits assumed): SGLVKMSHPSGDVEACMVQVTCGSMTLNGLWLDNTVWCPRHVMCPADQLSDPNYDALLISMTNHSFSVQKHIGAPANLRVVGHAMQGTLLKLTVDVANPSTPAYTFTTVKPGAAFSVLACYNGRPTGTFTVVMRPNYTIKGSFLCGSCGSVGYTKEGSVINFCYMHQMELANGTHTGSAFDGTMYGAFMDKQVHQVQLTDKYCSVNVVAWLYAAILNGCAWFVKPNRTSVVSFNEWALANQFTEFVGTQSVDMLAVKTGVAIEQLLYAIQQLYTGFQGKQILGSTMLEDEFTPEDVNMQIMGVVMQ
Replicase polyprotein 1ab (Feline coronavirus (strain FIPV WSU-79/1146) (FCoV), UniProt Q98VG9), sequence (Q98VG9 2904-3205 limits assumed): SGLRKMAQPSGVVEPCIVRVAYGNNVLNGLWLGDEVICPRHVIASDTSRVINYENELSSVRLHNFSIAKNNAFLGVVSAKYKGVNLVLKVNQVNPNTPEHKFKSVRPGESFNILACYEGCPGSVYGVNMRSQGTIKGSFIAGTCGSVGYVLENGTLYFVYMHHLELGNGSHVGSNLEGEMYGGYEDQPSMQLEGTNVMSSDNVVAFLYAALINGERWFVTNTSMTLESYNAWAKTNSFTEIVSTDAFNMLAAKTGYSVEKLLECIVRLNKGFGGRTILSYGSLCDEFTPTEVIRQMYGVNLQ

Row | SMILES | IC50 [1] [nM] | IC50 [2] [nM] | IC50 [3] [nM] | CC50 at 72 h [4] [nM] | EC50 [5] [nM] | CC50 at 72 h [6] [nM] | EC50 [7] [nM] | CC50 at 72 h [8] [nM] | selectivity ratio [9]
1 | CCC1(OC(=O)N[C@@H](CC(C)C)C(=O)N[C@@H](C[C@@H]2CCNC2=O)C(O)S(=O)(=O)O)CCN(C(=O)OC(C)(C)C)CC1 (some centres not stated) | 6700 | 4100 | 7500 | – | – | – | – | – | –
2 | CC(C)C[C@H](NC(=O)OC1(Cc2ccccc2)CCN(S(C)(=O)=O)CC1)C(=O)N[C@@H](C[C@@H]1CCNC1=O)C(O)S(=O)(=O)O (some centres not stated) | 1100 | 4300 | 900 | – | – | – | – | – | –
3 | CC(C)C[C@H](NC(=O)OC1(Cc2ccccc2)CCN(C(=O)OC(C)(C)C)CC1)C(=O)N[C@H](C=O)C[C@@H]1CCNC1=O | 1600 | 5200 | 800 | – | – | – | – | – | –
4 | CCC1(OC(=O)N[C@@H](CC(C)C)C(=O)N[C@H](C=O)C[C@@H]2CCNC2=O)CCN(C(=O)OC(C)(C)C)CC1 | 5500 | 5500 | 6100 | – | – | – | – | – | –
5 | CCOC(=O)N1CCC(OC(=O)N[C@@H](CC(C)C)C(=O)N[C@H](C=O)C[C@@H]2CCNC2=O)CC1 | 1300 | 3200 | 600 | – | – | – | – | – | –
6 | CC(C)C[C@H](NC(=O)OC1(Cc2ccccc2)CCN(S(C)(=O)=O)CC1)C(=O)N[C@H](C=O)C[C@@H]1CCNC1=O | 800 | 3900 | 700 | – | – | – | – | – | –
7 | CC(C)C[C@H](NC(=O)OC1(Cc2ccccc2)CCN(C(=O)OC(C)(C)C)CC1)C(=O)N[C@@H](C[C@@H]1CCNC1=O)C(O)S(=O)(=O)O (some centres not stated) | 2100 | 6300 | 700 | > 100000 | 100 | > 100000 | 800 | > 100000 | –
8 | CCOC(=O)N1CCC(OC(=O)N[C@@H](CC(C)C)C(=O)N[C@@H](C[C@@H]2CCNC2=O)C(O)S(=O)(=O)O)CC1 (some centres not stated) | 1100 | 8800 | 500 | – | – | – | – | – | –
9 | CC(C)C[C@H](NC(=O)OC1CCN(C(=O)OC(C)(C)C)CC1)C(=O)N[C@H](C=O)C[C@@H]1CCNC1=O | 800 | 2100 | 600 | – | – | – | – | – | –
10 | CC(C)C[C@H](NC(=O)OC1CCN(S(C)(=O)=O)CC1)C(=O)N[C@H](C=O)C[C@@H]1CCNC1=O | 3500 | 28800 | 700 | – | – | – | – | – | –
11 | CC(C)C[C@H](NC(=O)OC1CCN(C(=O)OC(C)(C)C)CC1)C(=O)N[C@@H](C[C@@H]1CCNC1=O)C(O)S(=O)(=O)O (some centres not stated) | 2400 | 5100 | 400 | > 100000 | 1500 | > 100000 | 500 | > 100000 | > 250
12 | CC(C)C[C@H](NC(=O)OC1CCN(S(C)(=O)=O)CC1)C(=O)N[C@@H](C[C@@H]1CCNC1=O)C(O)S(=O)(=O)O (some centres not stated) | 2300 | 42100 | 600 | – | – | – | – | – | –
